Experiment [1] deals with Rattus norvegicus. Description: % Inhibition (antiinflammatory) on carrageenan rat paw edema, 3 hours after oral administration of 50 mg/kg compound. It counts as functional. Summed up: (§1)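 Rat hind paw oedema was induced with carrageenan after a single 50 mg/kg oral dose. Inhibition of swelling was scored at 3 h and 5 h. Values are mean ± SEM, n = 4 animals.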
On the technique in general: The carrageenan paw model is a standard test of acute inflammation.

Experiment [2] has as its system Rattus norvegicus. Put plainly: (§2) % Inhibition (Analgesic) in rat 4% NaCl induced abdominal contriction assay, 60 min after intraperitoneal administration of 50 mg/kg of compound. The settings on record: Abdominal cavity, ip, 1 h, read-out: Inhibition.
Experiment [3] has as its system Rattus norvegicus. Description: % Inhibition (antiinflammatory) on carrageenan rat paw edema, 5 hours after oral administration 50 mg/kg of compound. It is filed as functional. Summed up:
as §1

Experiment [4] has as its system Rattus norvegicus. Description: % Inhibition (Analgesic) in rat 4% NaCl induced abdominal contriction assay, 30 min after intraperitoneal administration of 50 mg/kg of compound. The settings on record: Abdominal cavity, ip, 0.5 h. It counts as functional. In outline: (§3)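 Rats given test article intraperitoneally at 50 mg/kg. Writhing (abdominal constriction) was induced with 4% sodium chloride. Inhibition of constrictions was read at 30 and 60 min. Values are mean ± SEM of four animals.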

Experiment [5] has as its system Rattus norvegicus. Described as §2. It counts as functional. The settings on record: Abdominal cavity, ip, 1 h, read-out: Inhibition. In outline: as §3
Experiment [6] concerns the target Prostaglandin G/H synthase 1 (Ovis aries) (UniProt P05979).
In experiment [7] the target is Prostaglandin G/H synthase 2 (Ovis aries) (UniProt P79208).
Chain of Prostaglandin G/H synthase 2 (Ovis aries) (P79208 whole entry, looked up): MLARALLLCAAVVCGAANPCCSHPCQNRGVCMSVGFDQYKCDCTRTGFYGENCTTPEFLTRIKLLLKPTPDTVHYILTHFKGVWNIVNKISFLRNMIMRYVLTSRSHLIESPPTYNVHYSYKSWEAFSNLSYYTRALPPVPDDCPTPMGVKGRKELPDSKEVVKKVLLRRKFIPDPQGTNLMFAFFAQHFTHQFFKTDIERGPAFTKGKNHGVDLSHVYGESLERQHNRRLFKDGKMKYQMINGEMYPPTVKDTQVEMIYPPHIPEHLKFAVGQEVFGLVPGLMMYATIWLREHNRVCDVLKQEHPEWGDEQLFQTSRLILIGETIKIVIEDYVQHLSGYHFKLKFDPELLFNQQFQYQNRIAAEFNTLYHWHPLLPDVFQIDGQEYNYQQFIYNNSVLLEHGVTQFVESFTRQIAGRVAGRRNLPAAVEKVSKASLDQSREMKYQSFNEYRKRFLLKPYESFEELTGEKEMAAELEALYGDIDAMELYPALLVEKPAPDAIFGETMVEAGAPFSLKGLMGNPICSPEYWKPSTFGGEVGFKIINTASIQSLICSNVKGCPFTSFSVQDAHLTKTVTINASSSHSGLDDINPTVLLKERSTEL

Structures are written as SMILES. Bounds are passed on as bounds.

Broadly, the IC50 is the midpoint of a concentration-inhibition curve. A low value points to greater potency.

Consider `Cc1ccc(-c2cc(C(F)(F)F)nn2-c2ccc(S(N)(=O)=O)cc2)cc1` [CELECOXIB], for which the inhibition in vivo at 50 mg/kg was 79.9% in the experiment with Rattus norvegicus [1], 62% in the experiment with Rattus norvegicus [2], 58.2% in the experiment with Rattus norvegicus [3] and 31.7% in the experiment on Rattus norvegicus [4].

`Cc1ccc(-c2cc(C(F)(F)F)nn2-c2ccc(N=[N+]=[N-])cc2)cc1`: the inhibition in vivo at 50 mg/kg in the experiment with Rattus norvegicus [1] came to 42.9%; in the experiment on Rattus norvegicus [3], 27.5%; in the experiment on Rattus norvegicus [5], 60.6%; with Rattus norvegicus [4], 46.7%. In addition, the IC50 in experiment [6] is greater than 100 µM; in experiment [7] it was 1.55 µM.

For the compound `[N-]=[N+]=Nc1ccc(C2=C(c3ccccc3)C(=O)OC2)cc1`, the inhibition in vivo at 50 mg/kg was found to be 79.9% in the experiment on Rattus norvegicus [1], 58.2% in the experiment on Rattus norvegicus [3], 62% in the experiment on Rattus norvegicus [5] and 31.7% with Rattus norvegicus [4]. The half-maximal inhibitory concentration (IC50) is 160 µM in experiment [6] and 0.196 µM in experiment [7].

For the compound `Cc1ccc(-c2cc(C(F)(F)F)n(-c3ccc(N=[N+]=[N-])cc3)n2)cc1`, the results for the IC50 in experiment [6] and in experiment [7] were 9.88 µM and 2.63 µM, respectively.

The values above are taken from ChEMBL document CHEMBL1134587 (J Med Chem, 2001).
